Assay results: ChEMBL document CHEMBL4376872, “Scaffold Hopping of Natural Product Evodiamine: Discovery of a Novel Antitumor Scaffold with Excellent Potency against Colon Cancer” (J Med Chem, 2020)
Activity calls are given as the source filed them. The calls are words filed in the database; no cut-off is given here.

What was measured:
[1] = target: PI3-kinase p110-alpha/p85-alpha (Homo sapiens) (UniProt P27986+P42336); test: Inhibition of PI3K p110alpha/p85alpha (unknown origin) using PI3K lipid as substrate at 5 uM incubated for 40 mins in presence of 2.5 uM ATP by kinase-Glo luminescence assay relative to control; format: protein-complex assay
[2] = test system: HCT-116; test: Cell cycle arrest in human HCT116 cells assessed as accumulation in G1 phase at 12 nM incubated for 24 hrs by propidium iodide staining based flow cytometry (reference value: 45.18 %); format: functional
[3] = target: Tyrosine-protein kinase ABL1 (Homo sapiens) (UniProt P00519); test: Inhibition of Abl (unknown origin) using Abltide as substrate at 5 uM incubated for 40 mins in presence of 10 uM ATP by kiase-Glo luminescence assay relative to control
[4] = target: cAMP-dependent protein kinase catalytic subunit alpha (Homo sapiens) (UniProt P17612); test: Inhibition of PKAC-alpha (unknown origin) using CREBtide as substrate at 5 uM incubated for 40 mins in presence of 10 uM ATP by kiase-Glo luminescence assay relative to control
[5] = test system: NCI-H446; test: Antiproliferative activity against human NCI-H446 cells assessed as reduction in cell viability incubated for 72 hrs by CCK8 assay; format: functional, cell-based; settings: NCI-H446, 72 h
[6] = target: Serine/threonine-protein kinase PLK1 (Homo sapiens) (UniProt P53350); test: Inhibition of PLK1 (unknown origin) using PLK1 peptide as substrate at 5 uM incubated for 40 mins in presence of 10 uM ATP by kiase-Glo luminescence assay relative to control
[7] = test system: HCT-116; test: Antiproliferative activity against human HCT116 cells assessed as reduction in cell viability incubated for 72 hrs by CCK8 assay; format: functional, cell-based; settings: HCT-116, 72 h
[8] = target: Protein arginine N-methyltransferase 1 (Homo sapiens) (UniProt Q99873); test: Inhibition of PRMT1 (unknown origin) using plate-coated histone as substrate at 5 uM incubated for 90 mins in presence of 0.5 uM SAM by AlphaScreen assay relative to control
[9] = target: Protein mono-ADP-ribosyltransferase PARP12 (Homo sapiens) (UniProt Q9H0J9); test: Inhibition of PARP12 (unknown origin) using biotin-NAD+, NAD+ and sIDNA as substrate at 5 uM incubated for 1 hr by ELISA relative to control
[10] = target: Protein mono-ADP-ribosyltransferase PARP15 (Homo sapiens) (UniProt Q460N3); test: Inhibition of PARP15 (unknown origin) using biotin-NAD+, NAD+ and sIDNA as substrate at 5 uM incubated for 1 hr by ELISA relative to control
[11] = test system: HCT-116; test: Antitumor activity against human HCT116 cells xenografted in mouse assessed as reduction in tumor growth at 4 mg/kg, ip bid for 21 days administration starting from 10 days after tumor cell implantation measured every 2 or 4 days till the end of the treatment period relative to control; format: functional; settings: HCT-116, ip, read-out: TGI
In short: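 HCT116 xenografts in nude mice; intraperitoneal dosing on 21 consecutive days; tumour growth inhibition (TGI) versus untreated control, with body weight recorded. n = 6 mice per group; mean ± SEM; significance by Student's t test versus control.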

[12] = target: 72 kDa type IV collagenase (Homo sapiens) (UniProt P08253); test: Inhibition of MMP2 (unknown origin) using Mca-PLGLDpaAR as substrate at 5 uM preincubated with enzyme for 2 hrs followed by incubation with substrate for 15 mins by fluorescence based analysis relative to control
[13] = target: T1, DNA topoisomerase 1 (Escherichia coli (strain K12)) (UniProt P06612); test: Inhibition of Escherichia coli Top1 assessed as decrease in relaxation of supercoiled pBR322 plasmid DNA at 100 uM using supercoiled pBR322 plasmid DNA as substrate incubated for 15 mins by agarose gel electrophoresis analysis
T1 sequence (whole entry): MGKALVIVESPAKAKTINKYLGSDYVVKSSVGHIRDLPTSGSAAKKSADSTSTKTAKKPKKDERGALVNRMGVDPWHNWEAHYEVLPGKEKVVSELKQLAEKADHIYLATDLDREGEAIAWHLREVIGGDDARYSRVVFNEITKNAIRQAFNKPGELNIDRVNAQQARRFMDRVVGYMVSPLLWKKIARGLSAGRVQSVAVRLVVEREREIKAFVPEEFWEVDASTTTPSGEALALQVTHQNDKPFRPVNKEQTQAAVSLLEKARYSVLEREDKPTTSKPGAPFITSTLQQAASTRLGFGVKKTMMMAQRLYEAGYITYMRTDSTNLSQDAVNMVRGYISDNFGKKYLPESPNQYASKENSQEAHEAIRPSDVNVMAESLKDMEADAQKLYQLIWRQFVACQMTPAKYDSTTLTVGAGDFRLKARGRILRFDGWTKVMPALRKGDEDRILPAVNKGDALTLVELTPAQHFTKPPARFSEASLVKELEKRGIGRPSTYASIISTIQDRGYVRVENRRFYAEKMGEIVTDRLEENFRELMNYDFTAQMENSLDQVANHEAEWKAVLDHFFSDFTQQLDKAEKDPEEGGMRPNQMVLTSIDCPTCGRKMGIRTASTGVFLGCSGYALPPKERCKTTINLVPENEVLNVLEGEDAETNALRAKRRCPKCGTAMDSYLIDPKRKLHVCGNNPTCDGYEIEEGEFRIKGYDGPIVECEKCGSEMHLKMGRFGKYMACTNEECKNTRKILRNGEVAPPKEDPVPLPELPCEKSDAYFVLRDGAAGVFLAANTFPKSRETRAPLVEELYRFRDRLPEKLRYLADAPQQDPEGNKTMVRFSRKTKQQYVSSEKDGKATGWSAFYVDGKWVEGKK

[14] = test system: SK-HEP1; test: Antiproliferative activity against human SKHEP1 cells assessed as reduction in cell viability incubated for 72 hrs by CCK8 assay; format: functional, cell-based; settings: SK-HEP1, 72 h
[15] = target: T1, DNA topoisomerase 1 (Escherichia coli (strain K12)); test: Poison activity at Escherichia coli Top1 assessed as increase in […] band intensity at 12.5 to 100 uM using supercoiled pUC19 plasmid DNA as substrate incubated for 30 mins by agarose gel electrophoresis analysis
In short: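 Supercoiled pUC19 plasmid DNA was incubated with Top1 plus compound at 100, 50, 25 and 12.5 μM. Controls were DNA alone, DNA + Top1, and DNA + Top1 + CPT (100 μM). Products were resolved as gel lanes.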

[16] = test system: HCT-116; test: Induction of apoptosis in human HCT116 cells at 0.20 uM incubated for 24 hrs by annexin V-FITC and propidium iodide staining based flow cytometry (reference value: 0.86 %); format: functional
[17] = test system: HCT-116; test: Cell cycle arrest in human HCT116 cells assessed as accumulation in S phase at 12 nM incubated for 24 hrs by propidium iodide staining based flow cytometry (reference value: 42.31 %); format: functional
[18] = target: NAD-dependent protein deacetylase sirtuin-1 (Homo sapiens) (UniProt Q96EB6); test: Inhibition of N-terminal His tagged recombinant human SIRT1 (193 to end residues) expressed in baculovirus infected Sf9 cells using HDAC substrate 1 as substrate at 5 uM incubated for 30 mins by fluorescence based analysis relative to control
NAD-dependent protein deacetylase sirtuin-1 (Homo sapiens), sequence (Q96EB6 whole entry): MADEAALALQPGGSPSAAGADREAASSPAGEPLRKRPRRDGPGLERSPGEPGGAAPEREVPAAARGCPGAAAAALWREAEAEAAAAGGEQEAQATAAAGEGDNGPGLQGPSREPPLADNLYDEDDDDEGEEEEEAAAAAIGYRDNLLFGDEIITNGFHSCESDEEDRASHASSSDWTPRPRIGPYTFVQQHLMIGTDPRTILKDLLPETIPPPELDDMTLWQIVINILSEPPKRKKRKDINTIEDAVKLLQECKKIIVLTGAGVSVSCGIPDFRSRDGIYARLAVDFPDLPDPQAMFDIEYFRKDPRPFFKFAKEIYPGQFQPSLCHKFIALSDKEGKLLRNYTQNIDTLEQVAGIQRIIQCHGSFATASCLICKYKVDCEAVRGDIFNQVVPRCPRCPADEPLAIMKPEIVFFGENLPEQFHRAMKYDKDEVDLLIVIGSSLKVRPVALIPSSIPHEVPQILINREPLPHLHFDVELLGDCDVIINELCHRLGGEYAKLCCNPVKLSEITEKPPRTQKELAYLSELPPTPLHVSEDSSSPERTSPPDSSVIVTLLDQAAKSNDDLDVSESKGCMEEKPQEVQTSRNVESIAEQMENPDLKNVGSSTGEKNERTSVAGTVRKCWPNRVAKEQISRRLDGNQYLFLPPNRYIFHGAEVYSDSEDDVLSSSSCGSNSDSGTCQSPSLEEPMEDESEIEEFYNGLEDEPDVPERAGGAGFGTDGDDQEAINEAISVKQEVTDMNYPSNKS

Protein arginine N-methyltransferase 1 (Homo sapiens), sequence (Q99873 whole entry, looked up): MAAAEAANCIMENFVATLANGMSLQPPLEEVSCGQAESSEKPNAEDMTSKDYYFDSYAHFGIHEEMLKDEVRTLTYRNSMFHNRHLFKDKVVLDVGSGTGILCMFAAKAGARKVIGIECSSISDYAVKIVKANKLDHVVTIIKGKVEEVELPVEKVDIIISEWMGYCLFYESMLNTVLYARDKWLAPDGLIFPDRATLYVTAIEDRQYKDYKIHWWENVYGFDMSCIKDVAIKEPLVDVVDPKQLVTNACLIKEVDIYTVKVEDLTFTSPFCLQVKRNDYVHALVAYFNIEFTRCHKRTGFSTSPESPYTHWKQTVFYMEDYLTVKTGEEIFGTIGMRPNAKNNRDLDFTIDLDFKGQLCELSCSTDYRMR
Serine/threonine-protein kinase PLK1 (Homo sapiens), sequence (P53350 whole entry): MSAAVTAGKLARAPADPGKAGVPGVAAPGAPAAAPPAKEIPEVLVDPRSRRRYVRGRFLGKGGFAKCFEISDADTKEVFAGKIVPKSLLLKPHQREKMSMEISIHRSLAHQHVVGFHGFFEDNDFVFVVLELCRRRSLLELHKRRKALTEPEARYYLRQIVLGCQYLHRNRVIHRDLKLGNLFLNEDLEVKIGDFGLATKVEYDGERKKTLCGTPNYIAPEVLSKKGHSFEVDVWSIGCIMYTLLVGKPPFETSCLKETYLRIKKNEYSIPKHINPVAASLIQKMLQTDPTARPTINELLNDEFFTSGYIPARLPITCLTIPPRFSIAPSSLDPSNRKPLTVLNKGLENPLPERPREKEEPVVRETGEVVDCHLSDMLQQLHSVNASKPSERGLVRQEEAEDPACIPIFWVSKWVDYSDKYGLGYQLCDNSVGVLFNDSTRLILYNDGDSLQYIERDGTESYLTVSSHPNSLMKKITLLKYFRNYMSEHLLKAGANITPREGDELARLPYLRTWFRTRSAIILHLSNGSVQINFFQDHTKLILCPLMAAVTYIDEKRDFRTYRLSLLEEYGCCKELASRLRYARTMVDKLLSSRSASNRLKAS
72 kDa type IV collagenase (Homo sapiens), sequence (P08253 110-660 limits assumed): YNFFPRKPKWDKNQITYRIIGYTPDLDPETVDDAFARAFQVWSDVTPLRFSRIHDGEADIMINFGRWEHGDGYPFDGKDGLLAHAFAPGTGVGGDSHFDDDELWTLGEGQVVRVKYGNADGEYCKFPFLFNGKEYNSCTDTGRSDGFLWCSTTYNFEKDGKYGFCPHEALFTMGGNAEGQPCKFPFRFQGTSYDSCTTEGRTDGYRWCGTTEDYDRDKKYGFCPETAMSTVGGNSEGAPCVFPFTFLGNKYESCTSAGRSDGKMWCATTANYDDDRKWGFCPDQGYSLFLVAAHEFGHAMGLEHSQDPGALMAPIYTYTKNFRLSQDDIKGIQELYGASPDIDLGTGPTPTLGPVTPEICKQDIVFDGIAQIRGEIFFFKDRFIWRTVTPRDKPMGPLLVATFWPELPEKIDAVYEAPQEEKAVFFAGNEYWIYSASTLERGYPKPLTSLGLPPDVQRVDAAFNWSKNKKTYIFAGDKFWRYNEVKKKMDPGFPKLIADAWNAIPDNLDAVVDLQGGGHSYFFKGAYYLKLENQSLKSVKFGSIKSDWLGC
Protein mono-ADP-ribosyltransferase PARP12 (Homo sapiens), sequence (Q9H0J9 whole entry): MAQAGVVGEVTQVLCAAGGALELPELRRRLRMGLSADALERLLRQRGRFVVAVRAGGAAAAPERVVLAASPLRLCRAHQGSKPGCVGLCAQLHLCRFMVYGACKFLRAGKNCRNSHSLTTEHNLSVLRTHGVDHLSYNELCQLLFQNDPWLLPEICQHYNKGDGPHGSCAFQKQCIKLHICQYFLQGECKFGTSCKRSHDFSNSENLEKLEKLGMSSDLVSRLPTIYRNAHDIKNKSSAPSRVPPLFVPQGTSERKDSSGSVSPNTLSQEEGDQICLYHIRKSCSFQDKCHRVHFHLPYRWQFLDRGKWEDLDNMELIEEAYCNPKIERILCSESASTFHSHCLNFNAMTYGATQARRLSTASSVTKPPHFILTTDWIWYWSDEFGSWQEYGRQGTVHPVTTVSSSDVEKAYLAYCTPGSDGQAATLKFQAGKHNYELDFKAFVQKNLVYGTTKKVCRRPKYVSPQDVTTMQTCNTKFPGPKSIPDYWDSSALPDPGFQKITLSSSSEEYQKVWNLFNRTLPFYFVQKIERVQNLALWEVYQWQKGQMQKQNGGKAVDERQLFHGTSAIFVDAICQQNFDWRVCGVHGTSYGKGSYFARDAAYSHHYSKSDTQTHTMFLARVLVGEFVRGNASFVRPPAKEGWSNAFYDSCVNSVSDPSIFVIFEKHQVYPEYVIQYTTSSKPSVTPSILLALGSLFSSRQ
Protein mono-ADP-ribosyltransferase PARP15 (Homo sapiens), sequence (Q460N3 whole entry): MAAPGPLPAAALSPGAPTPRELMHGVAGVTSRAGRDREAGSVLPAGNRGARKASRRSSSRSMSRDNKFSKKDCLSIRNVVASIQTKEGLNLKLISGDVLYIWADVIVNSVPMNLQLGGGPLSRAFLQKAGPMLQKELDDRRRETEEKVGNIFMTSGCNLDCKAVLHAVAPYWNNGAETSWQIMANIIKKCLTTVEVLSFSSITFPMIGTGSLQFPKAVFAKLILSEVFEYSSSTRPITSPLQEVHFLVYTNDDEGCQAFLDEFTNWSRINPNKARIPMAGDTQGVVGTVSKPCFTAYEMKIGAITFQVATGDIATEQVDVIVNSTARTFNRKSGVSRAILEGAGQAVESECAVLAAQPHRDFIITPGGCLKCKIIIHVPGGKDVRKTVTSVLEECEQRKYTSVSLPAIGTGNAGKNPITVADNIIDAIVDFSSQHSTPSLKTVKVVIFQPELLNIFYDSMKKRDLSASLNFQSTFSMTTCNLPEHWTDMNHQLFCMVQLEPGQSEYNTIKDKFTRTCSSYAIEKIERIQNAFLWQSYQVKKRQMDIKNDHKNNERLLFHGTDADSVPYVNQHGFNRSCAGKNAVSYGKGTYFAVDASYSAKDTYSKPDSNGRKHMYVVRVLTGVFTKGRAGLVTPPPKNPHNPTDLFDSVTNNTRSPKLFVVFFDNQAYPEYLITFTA
Tyrosine-protein kinase ABL1 (Homo sapiens), sequence (P00519 whole entry): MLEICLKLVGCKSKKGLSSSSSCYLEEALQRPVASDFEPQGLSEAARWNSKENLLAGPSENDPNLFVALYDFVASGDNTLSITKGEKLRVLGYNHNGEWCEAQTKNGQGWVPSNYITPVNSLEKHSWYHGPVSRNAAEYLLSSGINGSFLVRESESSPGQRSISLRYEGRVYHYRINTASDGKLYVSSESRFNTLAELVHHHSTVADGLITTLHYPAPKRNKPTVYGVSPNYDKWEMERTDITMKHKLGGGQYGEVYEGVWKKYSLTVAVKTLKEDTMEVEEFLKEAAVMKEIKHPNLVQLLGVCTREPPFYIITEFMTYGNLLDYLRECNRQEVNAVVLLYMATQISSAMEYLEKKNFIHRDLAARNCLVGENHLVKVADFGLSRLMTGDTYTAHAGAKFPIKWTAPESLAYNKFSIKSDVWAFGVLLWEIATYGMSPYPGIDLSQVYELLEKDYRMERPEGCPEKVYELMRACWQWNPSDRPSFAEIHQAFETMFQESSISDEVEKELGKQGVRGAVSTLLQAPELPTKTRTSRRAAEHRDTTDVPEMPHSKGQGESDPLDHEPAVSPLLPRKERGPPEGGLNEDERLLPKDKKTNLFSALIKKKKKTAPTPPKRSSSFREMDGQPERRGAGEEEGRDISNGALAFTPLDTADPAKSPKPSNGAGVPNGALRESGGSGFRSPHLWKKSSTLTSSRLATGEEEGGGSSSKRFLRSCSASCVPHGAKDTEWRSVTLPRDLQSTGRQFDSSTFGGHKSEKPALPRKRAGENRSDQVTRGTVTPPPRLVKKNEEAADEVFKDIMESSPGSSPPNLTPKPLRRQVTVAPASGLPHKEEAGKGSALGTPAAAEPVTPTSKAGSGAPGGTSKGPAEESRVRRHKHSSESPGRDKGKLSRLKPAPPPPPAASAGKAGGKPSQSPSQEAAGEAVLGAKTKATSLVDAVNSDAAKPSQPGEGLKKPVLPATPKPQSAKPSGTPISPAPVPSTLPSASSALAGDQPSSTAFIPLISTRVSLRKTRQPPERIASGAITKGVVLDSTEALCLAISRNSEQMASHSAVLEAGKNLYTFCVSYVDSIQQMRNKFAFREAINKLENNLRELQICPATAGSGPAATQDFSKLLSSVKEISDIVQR

inhibition [1]: < 20%
inhibition [3]: < 20%
inhibition [4]: < 20%
IC50 [5]: > 200 µM
inhibition [6]: < 20%
IC50 [7]: 2 nM
inhibition [8]: < 20%
inhibition [9]: < 20%
inhibition [10]: < 20%
inhibition [12]: < 20%
inhibition [13]: Active
IC50 [14]: 1300 nM
inhibition [18]: < 20%
Structure (SMILES): COc1ccc2c(c1)cc1n2CCN2C(=O)c3cc(F)ccc3N(C)C12 (stereo not drawn)
Activity [2]: 24.07%
inhibition in vivo at 4 mg/kg [11]: 37%
Activity [15]: Active
Activity [16]: 45.97%
Activity [17]: 40.44%
